Reference: the M2OR odorant receptor database

Legend:
Conditions in all cases: stereoisomer not certain
[1] = target: T1, UniProt Q8VG27
T1 sequence (whole entry): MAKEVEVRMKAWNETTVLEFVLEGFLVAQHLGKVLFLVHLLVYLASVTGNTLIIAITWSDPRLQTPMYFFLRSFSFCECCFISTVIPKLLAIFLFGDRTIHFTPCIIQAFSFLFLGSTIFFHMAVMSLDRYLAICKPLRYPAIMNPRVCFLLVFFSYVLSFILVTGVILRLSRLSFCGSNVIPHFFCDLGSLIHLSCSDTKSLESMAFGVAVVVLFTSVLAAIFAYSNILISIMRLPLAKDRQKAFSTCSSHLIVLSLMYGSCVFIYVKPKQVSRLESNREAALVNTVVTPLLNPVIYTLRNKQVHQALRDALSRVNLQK
Procedure, shortened: (§1)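 Whether a receptor–molecule pair is responsive (active) rests on the original authors' judgment that its measured signal was statistically different from baseline. Pairs without that judgment are non-responsive (inactive). Sources used varied assay methods, commonly transient luciferase assays in mammalian cell lines.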

[2] = target: T2, UniProt Q8VG53
T2 sequence (whole entry): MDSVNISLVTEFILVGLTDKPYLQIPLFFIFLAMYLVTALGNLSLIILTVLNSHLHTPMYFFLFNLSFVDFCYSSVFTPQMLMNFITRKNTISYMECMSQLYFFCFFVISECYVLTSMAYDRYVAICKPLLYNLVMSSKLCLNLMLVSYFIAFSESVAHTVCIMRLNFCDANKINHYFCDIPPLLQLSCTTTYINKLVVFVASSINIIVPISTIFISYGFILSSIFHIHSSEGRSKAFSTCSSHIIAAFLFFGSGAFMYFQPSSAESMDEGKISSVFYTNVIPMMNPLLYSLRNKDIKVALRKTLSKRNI
Procedure, shortened: as §1

[3] = target: T3, UniProt Q8VG64
T3 sequence (whole entry): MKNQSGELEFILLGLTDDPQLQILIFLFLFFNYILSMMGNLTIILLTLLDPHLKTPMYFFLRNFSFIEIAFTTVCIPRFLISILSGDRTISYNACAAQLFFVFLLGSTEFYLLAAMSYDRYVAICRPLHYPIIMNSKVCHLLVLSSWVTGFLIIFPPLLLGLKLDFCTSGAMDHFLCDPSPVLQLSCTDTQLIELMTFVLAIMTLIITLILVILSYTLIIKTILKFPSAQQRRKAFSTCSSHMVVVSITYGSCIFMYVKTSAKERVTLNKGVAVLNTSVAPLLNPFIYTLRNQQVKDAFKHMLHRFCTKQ
Procedure, shortened: as §1

[4] = target: T4, UniProt Q8VGB9
T4 sequence (whole entry): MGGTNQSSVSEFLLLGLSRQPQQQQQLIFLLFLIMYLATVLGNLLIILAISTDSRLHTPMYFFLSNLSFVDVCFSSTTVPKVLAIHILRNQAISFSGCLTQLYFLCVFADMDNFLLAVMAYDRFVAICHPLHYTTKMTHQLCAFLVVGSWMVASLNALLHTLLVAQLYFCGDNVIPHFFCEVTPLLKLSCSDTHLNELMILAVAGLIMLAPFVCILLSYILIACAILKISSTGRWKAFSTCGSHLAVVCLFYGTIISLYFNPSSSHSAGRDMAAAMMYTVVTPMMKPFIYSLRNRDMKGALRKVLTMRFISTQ
Procedure, shortened: as §1

[5] = target: T5, UniProt Q8VGC6
T5 sequence (whole entry): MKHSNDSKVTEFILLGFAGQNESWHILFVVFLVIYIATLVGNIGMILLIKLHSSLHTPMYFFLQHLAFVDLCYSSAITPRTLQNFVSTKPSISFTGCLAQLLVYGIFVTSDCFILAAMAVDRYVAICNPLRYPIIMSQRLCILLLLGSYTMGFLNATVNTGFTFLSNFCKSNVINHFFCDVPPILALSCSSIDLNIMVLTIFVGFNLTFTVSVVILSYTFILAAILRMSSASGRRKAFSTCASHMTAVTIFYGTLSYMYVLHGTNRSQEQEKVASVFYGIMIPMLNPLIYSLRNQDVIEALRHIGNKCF
Procedure, shortened: as §1

[6] = target: T6, UniProt Q8VGJ3
T6 sequence (whole entry): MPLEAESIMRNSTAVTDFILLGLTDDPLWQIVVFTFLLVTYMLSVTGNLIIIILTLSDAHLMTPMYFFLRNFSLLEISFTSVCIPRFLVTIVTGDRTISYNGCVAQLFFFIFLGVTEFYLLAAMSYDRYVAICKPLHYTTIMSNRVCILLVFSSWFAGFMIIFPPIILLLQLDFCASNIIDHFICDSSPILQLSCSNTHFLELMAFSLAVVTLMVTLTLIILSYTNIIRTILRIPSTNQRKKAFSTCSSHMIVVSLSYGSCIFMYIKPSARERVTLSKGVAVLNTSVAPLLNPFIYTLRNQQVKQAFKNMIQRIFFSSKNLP
Procedure, shortened: as §1

[7] = target: T7, UniProt Q8VGL0
T7 sequence (whole entry): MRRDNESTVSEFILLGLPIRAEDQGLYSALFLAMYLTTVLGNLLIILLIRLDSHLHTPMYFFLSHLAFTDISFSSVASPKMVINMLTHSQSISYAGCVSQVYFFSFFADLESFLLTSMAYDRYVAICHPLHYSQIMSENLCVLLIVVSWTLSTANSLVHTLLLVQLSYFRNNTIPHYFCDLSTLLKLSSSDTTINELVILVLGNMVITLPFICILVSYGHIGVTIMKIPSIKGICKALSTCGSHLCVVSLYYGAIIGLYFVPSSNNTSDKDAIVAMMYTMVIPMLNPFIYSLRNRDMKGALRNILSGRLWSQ
Procedure, shortened: as §1

Measured: odorant receptor agonist call;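 also: active if original authors judged signal statistically different from baseline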

CC=Cc1ccc(OC)cc1
inactive: all assays above

CC(C)CS
inactive: all assays above

CC(C)CCN
inactive: all assays above

C=C(C)C1CCC(C)C(O)C1 (stereo not given)
active: [7]
inactive: all other assays above

CC1CCC(C(C)C)C(=O)C1 (stereo not given)
inactive: all assays above

CC(=O)OCCc1ccccc1
inactive: all assays above

CC(=O)OC1(C)CCC23CC1C(C)(C)C2CCC3C (stereo not given)
inactive: all assays above

CCCCCCCOC(=O)C(C)C
inactive: all assays above

CC(=O)C1(C)CC2=C(CCCC2(C)C)CC1C (stereo not given)
inactive: all assays above

O=C(O)C1CCC1
inactive: all assays above
